From ChEMBL document CHEMBL4811225 (J Med Chem, 2021) come the findings set out here.

Test [1] can be described thus: Inhibition of human alpha4beta4 nAChR expressed in Xenopus laevis oocytes assessed as inhibition of acetylcholine-induced current response by two-electrode voltage-clamp method. It is filed as cell-based. Particulars: Oocyte. The gist of the method: (§1)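 TEVC on stage IV–V oocytes 1–5 days after equal-ratio cRNA injection (α2β4, α3β4, α4β4, α7). ACh 300 μM, 1 s pulses at 60 s intervals under frog saline perfusion. Peptide perfused to 1 μM, normalized to average of three control responses; higher concentrations by 5 min static bath. IC50 with 95% CI, n oocytes.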
A general note: Two-electrode voltage clamp holds a large cell at a set potential and records current.

The species entered for test [2] is Rattus norvegicus. The test can be described thus: Selectivity ratio of IC50 for rat alpha4beta4 nAChR to IC50 for rat alpha6/alpha3beta4 nAChR. A digest of the protocol: (§2)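 Ratio of each subtype's IC50, from TEVC inhibition of ACh-evoked currents in X. laevis oocytes, to the IC50 at the same species' α6/α3β4 nAChR; IC50 values with 95% CI, n = number of oocytes.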

Test [3] addresses Neuronal acetylcholine receptor; alpha2/beta2 (Homo sapiens, UniProt P17787+Q15822). The test can be described thus: Inhibition of human alpha2beta2 nAChR expressed in Xenopus laevis oocytes assessed as inhibition of acetylcholine-induced current response by two-electrode voltage-clamp method. It is filed as cell-based, Oocyte. The gist of the method:
(§3)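 Two-electrode voltage clamp of stage IV–V oocytes 1–5 days after equal-ratio cRNA injection; ACh 100 μM (β2-containing subtypes, α9α10), 1 s every 60 s in frog saline. Peptide perfused up to 1 μM, responses normalized to mean of three control responses; above 1 μM, 5 min static bath. IC50 with 95% CI; n = oocytes.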

For test [4], the species on record is Homo sapiens. Kind of test: Selectivity ratio of IC50 for human alpha2beta2 nAChR to IC50 for human alpha6/alpha3beta4 nAChR. The gist of the method: as §2
For test [5], the target named is Neuronal acetylcholine receptor; alpha2/beta4 (Rattus norvegicus, UniProt P12389+P12392). The test can be described thus: Inhibition of rat alpha2beta4 nAChR expressed in Xenopus laevis oocytes assessed as inhibition of acetylcholine-induced current response by two-electrode voltage-clamp method. The format is cell-based, Oocyte. A digest of the protocol:
as §1

The target of test [6] is Neuronal acetylcholine receptor; alpha4/beta2 (Homo sapiens, UniProt P17787+P43681). The test can be described thus: Inhibition of human alpha4beta2 nAChR expressed in Xenopus laevis oocytes assessed as inhibition of acetylcholine-induced current response by two-electrode voltage-clamp method. It is filed as cell-based, Oocyte. A digest of the protocol:
as §3

The species named for test [7] is Rattus norvegicus. The test can be described thus: Selectivity ratio of IC50 for rat alpha4beta2 nAChR to IC50 for rat alpha6/alpha3beta4 nAChR. A digest of the protocol:
as §2

For test [8], the species on record is Homo sapiens. Kind of test: Selectivity ratio of IC50 for human alpha6/alpha3beta2beta3 nAChR to IC50 for human alpha6/alpha3beta4 nAChR. A digest of the protocol:
as §2

The species entered for test [9] is Homo sapiens. Kind of test: Selectivity ratio of IC50 for human alpha2beta4 nAChR to IC50 for human alpha6/alpha3beta4 nAChR. A digest of the protocol: as §2
The target in test [10] is Neuronal acetylcholine receptor; alpha2/beta2 (Rattus norvegicus, UniProt P12389+P12390). The test can be described thus: Inhibition of rat alpha2beta2 nAChR expressed in Xenopus laevis oocytes assessed as inhibition of acetylcholine-induced current response by two-electrode voltage-clamp method. It is filed as cell-based, Oocyte. The gist of the method:
as §3

The species entered for test [11] is Rattus norvegicus. Kind of test: Selectivity ratio of IC50 for rat alpha2beta4 nAChR to IC50 for rat alpha6/alpha3beta4 nAChR. The gist of the method:
as §2

The species entered for test [12] is Rattus norvegicus. Kind of test: Selectivity ratio of IC50 for rat alpha3beta4 nAChR to IC50 for rat alpha6/alpha3beta4 nAChR. The gist of the method: as §2
The target of test [13] is Neuronal acetylcholine receptor; alpha9/alpha10 (Homo sapiens, UniProt Q9GZZ6+Q9UGM1). Kind of test: Inhibition of human alpha9alpha10 nAChR expressed in Xenopus laevis oocytes assessed as inhibition of acetylcholine-induced current response by two-electrode voltage-clamp method. The format is cell-based, Oocyte. The gist of the method: as §3
The species named for test [14] is Rattus norvegicus. Kind of test: Selectivity ratio of IC50 for rat alpha2beta2 nAChR to IC50 for rat alpha6/alpha3beta4 nAChR. The gist of the method:
as §2

The target of test [15] is Neuronal acetylcholine receptor; alpha3/alpha6/beta2/beta3 (Homo sapiens, UniProt P17787+P32297+Q05901+Q15825). Kind of test: Inhibition of human alpha6/alpha3beta2beta3 nAChR expressed in Xenopus laevis oocytes assessed as inhibition of acetylcholine-induced current response by two-electrode voltage-clamp method. It is filed as cell-based, Oocyte. The gist of the method:
as §3

For test [16], the species on record is Homo sapiens. Kind of test: Selectivity ratio of IC50 for human alpha9alpha10 nAChR to IC50 for human alpha6/alpha3beta4 nAChR. A digest of the protocol:
as §2

Test [17] concerns the target Nicotinic acetylcholine receptor alpha6/alpha3/beta2/beta3 (Rattus norvegicus, UniProt P04757+P12390+P12391+P43143). It is filed as cell-based, Oocyte.
Test [18] addresses Neuronal acetylcholine receptor; alpha3/beta2 (Rattus norvegicus, UniProt P04757+P12390). It is filed as cell-based, Oocyte.
Test [19] is filed under the species Homo sapiens. Kind of test: Selectivity ratio of IC50 for human alpha4beta2 nAChR to IC50 for human alpha6/alpha3beta4 nAChR. A digest of the protocol:
as §2

For test [20], the target named is Neuronal acetylcholine receptor; alpha3/beta4 (Rattus norvegicus, UniProt P04757+P12392). It is filed as cell-based, Oocyte.
The target in test [21] is Neuronal acetylcholine receptor; alpha3/beta4 (Homo sapiens, UniProt P30926+P32297). Kind of test: Inhibition of human alpha3beta4 nAChR expressed in Xenopus laevis oocytes assessed as inhibition of acetylcholine-induced current response by two-electrode voltage-clamp method. The format is cell-based, Oocyte. The gist of the method:
as §1

In test [22] the target is Neuronal acetylcholine receptor; alpha2/beta4 (Rattus norvegicus) (UniProt P12389+P12392). The test can be described thus: Inhibition of rat alpha2beta4 nAChR expressed in Xenopus laevis oocytes assessed as inhibition of acetylcholine-induced current response at 10 uM by two-electrode voltage-clamp method relative to control. The format is cell-based. Particulars: Oocyte. The gist of the method: (§4)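 Stage IV–V X. laevis oocytes expressing equal-ratio cRNAs of α2β4, α3β4, α4β4 or α7 subunits; TEVC 1–5 days after injection. ACh 300 μM, 1 s at 60 s intervals. 10 μM peptide as 5 min static bath, normalized to ACh response after 5 min bath of control saline; mean ± SD, n = 4.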

Test [23] is filed under the species Homo sapiens. Kind of test: Selectivity ratio of IC50 for human alpha4beta4 nAChR to IC50 for human alpha6/alpha3beta4 nAChR. The gist of the method: as §2
For a further test, the system named is Oocyte. Kind of test: Inhibition of human alpha4beta4 nAChR expressed in Xenopus laevis oocytes assessed as inhibition of acetylcholine-induced current response at 10 uM by two-electrode voltage-clamp method relative to control. The format is cell-based. A digest of the protocol: as §4
For test [24], the target named is Nicotinic acetylcholine receptor alpha6/alpha3/beta4 (Rattus norvegicus, UniProt P04757+P12392+P43143). It is filed as cell-based, Oocyte.
In test [25] the target is Neuronal acetylcholine receptor; alpha4/beta2 (Rattus norvegicus, UniProt P09483+P12390). It is filed as cell-based, Oocyte.
Test [26] addresses Neuronal acetylcholine receptor subunit alpha-7 (Rattus norvegicus, UniProt Q05941). The format is cell-based, Oocyte.
Test [27] has as its target Neuronal acetylcholine receptor; alpha3/beta2 (Homo sapiens, UniProt P17787+P32297). The test can be described thus: Inhibition of human alpha3beta2 nAChR expressed in Xenopus laevis oocytes assessed as inhibition of acetylcholine-induced current response by two-electrode voltage-clamp method. The format is cell-based, Oocyte. The gist of the method: as §3
The target of test [28] is Nicotinic acetylcholine receptor alpha9/alpha10 (Rattus norvegicus, UniProt P43144+Q9JLB5). Kind of test: Inhibition of rat alpha9alpha10 nAChR expressed in Xenopus laevis oocytes assessed as inhibition of acetylcholine-induced current response by two-electrode voltage-clamp method. The format is cell-based, Oocyte. A digest of the protocol:
as §3

Test [29] deals with Neuronal acetylcholine receptor; alpha4/beta4 (Rattus norvegicus) (UniProt P09483+P12392). Kind of test: Inhibition of rat alpha4beta4 nAChR expressed in Xenopus laevis oocytes assessed as inhibition of acetylcholine-induced current response at 10 uM by two-electrode voltage-clamp method relative to control. It is filed as cell-based. The note with it: Oocyte. The gist of the method:
as §4

Test [30] deals with Neuronal acetylcholine receptor subunit alpha-7 (Homo sapiens, UniProt P36544). The test can be described thus: Inhibition of human alpha7 nAChR expressed in Xenopus laevis oocytes assessed as inhibition of acetylcholine-induced current response by two-electrode voltage-clamp method. It is filed as cell-based, Oocyte. The gist of the method: as §1
Test [31] concerns the target Neuronal acetylcholine receptor; alpha4/beta4 (Rattus norvegicus, UniProt P09483+P12392). The format is cell-based, Oocyte.

Where a SMILES comes first, the peptide text is derived from it. Bridges are numbered along the chain shown (N, C = ends). Bounds are passed on as bounds.

The IC50 is the concentration that gives 50% inhibition. The term inhibition denotes the percentage by which the read-out fell short of the control.

Chain of Neuronal acetylcholine receptor subunit alpha-7 (Rattus norvegicus, UniProt Q05941) (Q05941 whole entry): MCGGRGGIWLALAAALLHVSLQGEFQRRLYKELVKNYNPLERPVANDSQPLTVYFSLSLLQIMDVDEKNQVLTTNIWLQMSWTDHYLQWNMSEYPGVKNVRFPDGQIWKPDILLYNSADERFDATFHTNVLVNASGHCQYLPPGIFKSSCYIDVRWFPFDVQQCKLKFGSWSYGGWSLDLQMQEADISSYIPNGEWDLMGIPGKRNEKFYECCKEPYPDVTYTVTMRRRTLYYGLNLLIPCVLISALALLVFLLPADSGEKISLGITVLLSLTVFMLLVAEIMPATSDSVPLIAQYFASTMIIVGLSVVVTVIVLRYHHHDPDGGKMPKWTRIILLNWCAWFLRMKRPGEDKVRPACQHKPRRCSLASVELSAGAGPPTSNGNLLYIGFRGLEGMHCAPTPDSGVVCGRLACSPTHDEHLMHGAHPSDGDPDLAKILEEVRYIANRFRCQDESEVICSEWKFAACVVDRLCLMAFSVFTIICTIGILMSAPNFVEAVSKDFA
Chain of Neuronal acetylcholine receptor; alpha3/beta4 (Rattus norvegicus, UniProt P04757+P12392) (P04757 whole entry): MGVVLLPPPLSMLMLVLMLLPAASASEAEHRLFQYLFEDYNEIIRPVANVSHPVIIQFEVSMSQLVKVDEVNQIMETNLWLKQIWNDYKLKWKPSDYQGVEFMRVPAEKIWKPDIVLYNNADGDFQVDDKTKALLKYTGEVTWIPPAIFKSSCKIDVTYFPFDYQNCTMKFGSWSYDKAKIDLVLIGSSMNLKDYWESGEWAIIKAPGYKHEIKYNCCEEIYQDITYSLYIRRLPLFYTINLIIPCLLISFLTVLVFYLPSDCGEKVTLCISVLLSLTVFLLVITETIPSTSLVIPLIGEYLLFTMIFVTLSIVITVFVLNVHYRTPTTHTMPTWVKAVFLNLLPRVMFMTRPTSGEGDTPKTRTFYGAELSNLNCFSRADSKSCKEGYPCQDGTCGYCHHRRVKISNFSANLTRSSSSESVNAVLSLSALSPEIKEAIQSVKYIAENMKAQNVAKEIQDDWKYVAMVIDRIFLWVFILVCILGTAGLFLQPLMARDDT
Chain of Neuronal acetylcholine receptor; alpha3/beta4 (Rattus norvegicus, UniProt P04757+P12392) (P12392 whole entry): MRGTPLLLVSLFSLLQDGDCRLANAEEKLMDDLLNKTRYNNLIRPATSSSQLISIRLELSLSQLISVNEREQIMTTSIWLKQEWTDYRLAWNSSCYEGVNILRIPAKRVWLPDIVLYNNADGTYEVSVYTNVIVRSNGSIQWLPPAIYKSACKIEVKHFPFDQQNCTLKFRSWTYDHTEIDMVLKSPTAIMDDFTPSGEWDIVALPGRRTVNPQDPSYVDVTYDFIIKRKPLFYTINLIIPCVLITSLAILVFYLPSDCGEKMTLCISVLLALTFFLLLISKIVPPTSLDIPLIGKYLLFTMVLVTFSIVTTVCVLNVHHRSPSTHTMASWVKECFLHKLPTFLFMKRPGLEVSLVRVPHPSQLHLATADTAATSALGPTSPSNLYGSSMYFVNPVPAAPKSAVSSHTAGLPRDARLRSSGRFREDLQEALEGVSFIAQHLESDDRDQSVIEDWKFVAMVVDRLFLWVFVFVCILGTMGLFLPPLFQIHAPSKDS
Chain of Nicotinic acetylcholine receptor alpha6/alpha3/beta4 (P04757 whole entry): as the sequence (P04757 whole entry) above
Chain of Nicotinic acetylcholine receptor alpha6/alpha3/beta4 (P12392 whole entry): as the sequence (P12392 whole entry) above
Chain of Nicotinic acetylcholine receptor alpha6/alpha3/beta4 (P43143 whole entry): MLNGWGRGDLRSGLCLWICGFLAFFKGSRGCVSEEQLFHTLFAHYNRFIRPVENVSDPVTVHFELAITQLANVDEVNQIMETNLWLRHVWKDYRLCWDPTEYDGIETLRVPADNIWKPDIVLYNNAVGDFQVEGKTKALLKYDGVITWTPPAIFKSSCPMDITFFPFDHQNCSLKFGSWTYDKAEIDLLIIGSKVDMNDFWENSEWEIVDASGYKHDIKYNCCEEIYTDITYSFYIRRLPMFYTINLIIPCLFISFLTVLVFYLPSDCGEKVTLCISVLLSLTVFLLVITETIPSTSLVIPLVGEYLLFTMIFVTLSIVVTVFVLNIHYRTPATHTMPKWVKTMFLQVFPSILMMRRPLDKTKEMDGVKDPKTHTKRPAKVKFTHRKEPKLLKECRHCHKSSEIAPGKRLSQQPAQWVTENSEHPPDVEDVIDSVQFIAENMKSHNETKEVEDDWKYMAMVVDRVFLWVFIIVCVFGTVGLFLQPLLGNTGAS
Chain of Nicotinic acetylcholine receptor alpha6/alpha3/beta2/beta3 (P04757 whole entry): as the sequence (P04757 whole entry) above
Chain of Nicotinic acetylcholine receptor alpha6/alpha3/beta2/beta3 (P12390 whole entry): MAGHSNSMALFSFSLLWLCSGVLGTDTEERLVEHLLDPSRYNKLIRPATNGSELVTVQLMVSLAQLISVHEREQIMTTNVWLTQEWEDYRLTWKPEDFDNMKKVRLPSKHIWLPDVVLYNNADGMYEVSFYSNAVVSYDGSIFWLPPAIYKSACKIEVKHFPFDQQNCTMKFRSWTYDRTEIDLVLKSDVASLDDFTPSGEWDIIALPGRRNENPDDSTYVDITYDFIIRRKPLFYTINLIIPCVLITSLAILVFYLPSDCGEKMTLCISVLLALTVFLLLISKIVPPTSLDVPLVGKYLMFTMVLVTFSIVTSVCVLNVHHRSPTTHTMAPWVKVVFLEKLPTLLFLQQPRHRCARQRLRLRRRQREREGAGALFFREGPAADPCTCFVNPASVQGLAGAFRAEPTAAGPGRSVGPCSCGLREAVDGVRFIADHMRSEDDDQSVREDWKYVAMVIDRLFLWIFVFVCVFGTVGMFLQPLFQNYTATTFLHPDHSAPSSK
Chain of Nicotinic acetylcholine receptor alpha6/alpha3/beta2/beta3 (P12391 whole entry): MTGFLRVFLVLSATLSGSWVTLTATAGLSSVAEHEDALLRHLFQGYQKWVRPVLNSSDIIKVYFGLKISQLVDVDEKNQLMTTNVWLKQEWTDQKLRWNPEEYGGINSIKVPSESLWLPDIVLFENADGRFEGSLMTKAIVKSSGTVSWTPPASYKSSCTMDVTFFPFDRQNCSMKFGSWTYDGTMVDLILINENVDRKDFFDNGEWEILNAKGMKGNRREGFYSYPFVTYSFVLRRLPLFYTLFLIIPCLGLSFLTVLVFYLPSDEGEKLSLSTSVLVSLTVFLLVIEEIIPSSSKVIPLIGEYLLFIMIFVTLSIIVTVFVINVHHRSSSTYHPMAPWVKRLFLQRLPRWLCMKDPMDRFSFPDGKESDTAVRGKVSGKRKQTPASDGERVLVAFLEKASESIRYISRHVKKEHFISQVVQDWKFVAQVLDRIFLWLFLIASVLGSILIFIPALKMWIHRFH
Chain of Nicotinic acetylcholine receptor alpha6/alpha3/beta2/beta3 (P43143 whole entry): as the sequence (P43143 whole entry) above

Take `CC(C)C[C@@H]1NC(=O)[C@H](C)NC(=O)[C@H](CCCNC(=N)N)NC(=O)[C@H](Cc2cnc[nH]2)NC(=O)[C@H](CCCNC(=N)N)NC(=O)[C@H](C)NC(=O)[C@H](CCCNC(=N)N)NC(=O)[C@@H]2CSSC[C@H](NC(=O)CN)C(=O)N[C@@H](CSSC[C@@H](C(N)=O)NC1=O)C(=O)N[C@@H](CO)C(=O)N[C@@H](Cc1cnc[nH]1)C(=O)N1CCC[C@H]1C(=O)N[C@@H](C(C)C)C(=O)N2` (H-GCCSHPVCRARHRALC-NH2; disulfide 2-8, 3-16): the 50% inhibitory concentration (IC50) is greater than 10 µM in test [1]; greater than 10 µM in test [3]; greater than 10 µM in test [5]; greater than 10 µM in test [6]; greater than 10 µM in test [10]; 576 nM in [13]. The IC50 in test [15] was 5.55 nM; in test [17], 3.14 nM; in [18], 9.51 µM; in test [20], greater than 10 µM; in test [21], 9.06 µM; in test [24], greater than 10000 nM. The IC50 in [25] is greater than 10 µM; in [26], 3.94 µM; in test [27] it was 12.2 µM; in test [28], 667 nM; in test [30], 5.56 µM. Moreover, the Ratio IC50 in the test listed under Rattus norvegicus [2] was greater than 3180; in the test filed under Homo sapiens [4], greater than 1800; in the test listed under Rattus norvegicus [7], greater than 3180; in the test filed under Homo sapiens [8], 1; in the test filed under Homo sapiens [9], greater than 1800; in the test listed under Rattus norvegicus [11] it was greater than 3180. For the same molecule, the Ratio IC50 in the test filed under Rattus norvegicus [12] is greater than 3180; in the test listed under Rattus norvegicus [14], greater than 3180; in the test filed under Homo sapiens [16] it was 104; in the test filed under Homo sapiens [19], greater than 1800; in the test listed under Homo sapiens [23] it was greater than 1800. In addition, the values for the inhibition (in test [22]; in the test on Oocyte; in test [29]) were 85%, 92% and 82%, respectively.
With `CC(C)C[C@@H]1NC(=O)[C@H](C)NC(=O)[C@@H]2CCCN2C(=O)[C@H](CCC(=O)O)NC(=O)[C@H](CCCNC(=N)N)NC(=O)[C@H](C)NC(=O)[C@H](Cc2cnc[nH]2)NC(=O)[C@@H]2CSSC[C@H](NC(=O)CN)C(=O)N[C@@H](CSSC[C@@H](C(N)=O)NC1=O)C(=O)N[C@@H](CO)C(=O)N[C@@H](Cc1cnc[nH]1)C(=O)N1CCC[C@H]1C(=O)N[C@@H](Cc1cnc[nH]1)C(=O)N2` (H-GCCSHPHCHAREPALC-NH2; disulfide 2-8, 3-16), the IC50 in test [31] was greater than 10 µM; in [17] it was 43.8 nM; in [18], greater than 10 µM; in [20], greater than 10 µM; in test [24], 43.8 nM; in test [25], greater than 10 µM. The same molecule had an IC50 in test [26] greater than 10 µM.
